In ChEMBL document CHEMBL1781989, “Novel β-carboline-tripeptide conjugates attenuate mesenteric ischemia/reperfusion injury in the rat” (2011) one finds Activity, inhibition in vivo and inhibition data, which are given here for 17 molecules.

Non-standard residues stand in square brackets, D forms with d. Residues, ends and D or L forms follow the SMILES beside them. Tpi = O=C(O)[C@@H]1Cc2c([nH]c3ccccc23)CN1

The test system of test [1] is Mus musculus. Description: Analgesic activity in ICR mouse assessed as increase in pain threshold at 0.15 mmol/kg, po after 60 mins by tail flick method (reference value: 7.45 +/- 8.03 %). It counts as functional.
Test [2] relates to Mus musculus. In words: Analgesic activity in ICR mouse assessed as increase in pain threshold at 0.15 mmol/kg, po after 150 mins by tail flick method (reference value: 9.02 +/- 12.19 %). It counts as functional.
The test system of test [3] is Mus musculus. In words: Analgesic activity in ICR mouse assessed as increase in pain threshold at 0.15 mmol/kg, po after 120 mins by tail flick method (reference value: 8.09 +/- 13.28 %). Type of test: functional. In general terms: Hot-plate and tail-flick tests time the reaction to a heat stimulus.
Test [4] concerns Mus musculus. Description: Analgesic activity in ICR mouse assessed as increase in pain threshold at 0.15 mmol/kg, po after 30 mins by tail flick method (reference value: 5.03 +/- 10.26 %). It counts as functional.
In test [5] the test system is Mus musculus. In words: Analgesic activity in ICR mouse assessed as increase in pain threshold at 0.15 mmol/kg, po after 180 mins by tail flick method (reference value: 8.75 +/- 9.73 %). It counts as functional.
For test [6], the system named is Mus musculus. In words: Analgesic activity in ICR mouse assessed as increase in pain threshold at 0.15 mmol/kg, po after 90 mins by tail flick method (reference value: 7.53 +/- 11.54 %). Type of test: functional.
The subject of test [7] is Mus musculus. In words: Antiinflammatory activity in ICR mouse assessed as inhibition of xylene-induced ear edema at 0.15 mmol/kg, po administered 30 mins before xylene challenge measured after 2 hrs relative to control. Type of test: functional. In outline:
(§1)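 Male ICR mice (20 ± 2 g), randomised to test, vehicle (CMC) and aspirin (10 mg/kg oral) groups. Test agents given orally as CMC suspension. After 30 min, 0.03 mL xylene applied to both faces of the right ear, left ear as control. At 2 h mice were killed and 7 mm ear punches weighed. Edema is the right-minus-left weight, and inhibition is taken against vehicle.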

In test [8] the test system is Mus musculus. Description: Antiinflammatory activity in po dosed ICR mouse assessed as inhibition of xylene-induced ear edema administered 30 mins before xylene challenge measured after 2 hrs. It counts as functional, organism-based. The procedure, abridged:
as §1

For test [9], the system named is Mus musculus. In words: Antiinflammatory activity in ICR mouse assessed as inhibition of xylene-induced ear edema at 0.05 mmol/kg, po administered 30 mins before xylene challenge measured after 2 hrs relative to control. Type of test: functional. The procedure, abridged:
as §1

The test system of test [10] is Mus musculus. In words: Antiinflammatory activity in ICR mouse assessed as inhibition of xylene-induced ear edema at 0.10 mmol/kg, po administered 30 mins before xylene challenge measured after 2 hrs relative to control. Type of test: functional. The procedure, abridged:
as §1

In general, inhibition in vivo refers to the change of the read-out against control, counted positive when it falls. For `O=C(O)[C@H](Cc1c[nH]c2ccccc12)NC(=O)[C@H](Cc1ccccc1)NC(=O)[C@H](Cc1cnc[nH]1)NC(=O)[C@@H]1Cc2c([nH]c3ccccc23)CN1` (H-[Tpi]HFW-OH), the Activity in the test with Mus musculus [1] worked out at 32.19%; in the test on Mus musculus [2] it was 24.33%; with Mus musculus [3], 39.38%; with Mus musculus [4], 37.25%; with Mus musculus [5], 13.29%; with Mus musculus [6], 22.23%. Besides, the inhibition in vivo at 150 µmol/kg with Mus musculus [7] was 57.6%.
Take `O=C(O)CC[C@H](NC(=O)[C@@H]1Cc2c([nH]c3ccccc23)CN1)C(=O)N[C@@H](Cc1ccccc1)C(=O)N[C@@H](Cc1c[nH]c2ccccc12)C(=O)O` (H-[Tpi]EFW-OH): the Activity came to 17.23% with Mus musculus [1]; 12.25% in the test on Mus musculus [2]; 39.23% in the test with Mus musculus [3]; 18.24% in the test with Mus musculus [4]; 12.32% in the test with Mus musculus [5]; 29.25% in the test with Mus musculus [6]. For the same molecule, the inhibition in vivo at 150 µmol/kg in the test on Mus musculus [7] amounted to 28.4%.
In the case of `O=C(O)[C@H](Cc1c[nH]c2ccccc12)NC(=O)[C@H](Cc1ccccc1)NC(=O)[C@H](Cc1ccc(O)cc1)NC(=O)[C@@H]1Cc2c([nH]c3ccccc23)CN1` (H-[Tpi]YFW-OH), the inhibition result with Mus musculus [8] is “Dose-dependent effect”. The Activity with Mus musculus [1] was found to be 41.18%; in the test with Mus musculus [2], 28.87%; with Mus musculus [3], 30.25%; with Mus musculus [4], 35.75%; in the test on Mus musculus [5], 20.94%; in the test on Mus musculus [6], 43.23%. Moreover, the inhibition in vivo at 150 µmol/kg in the test with Mus musculus [7] was determined as 50.9%. The inhibition in vivo at 50 µmol/kg with Mus musculus [9] worked out at 16.2%. Further, the inhibition in vivo at 100 µmol/kg in the test on Mus musculus [10] is 32.9%.
For `NC(=O)CC[C@H](NC(=O)[C@@H]1Cc2c([nH]c3ccccc23)CN1)C(=O)N[C@@H](Cc1ccccc1)C(=O)N[C@@H](Cc1c[nH]c2ccccc12)C(=O)O` (H-[Tpi]QFW-OH), the Activity came to 47.33% in the test on Mus musculus [1]; 18.32% in the test with Mus musculus [2]; 32.33% in the test on Mus musculus [3]; 41.83% in the test on Mus musculus [4]; 22.45% in the test with Mus musculus [5]; 51.25% in the test on Mus musculus [6]. The inhibition in vivo at 150 µmol/kg in the test on Mus musculus [7] was 42.4%.
Regarding `CC(C)[C@H](NC(=O)[C@@H]1Cc2c([nH]c3ccccc23)CN1)C(=O)N[C@@H](Cc1ccccc1)C(=O)N[C@@H](Cc1c[nH]c2ccccc12)C(=O)O` (H-[Tpi]VFW-OH), the Activity with Mus musculus [1] was found to be 45.77%; in the test with Mus musculus [2], 25.88%; with Mus musculus [3] it was 35.79%; in the test with Mus musculus [4] it was 39.47%; with Mus musculus [5] it was 16.03%; in the test on Mus musculus [6], 47.36%. Also, the inhibition in vivo at 150 µmol/kg in the test on Mus musculus [7] came out at 43.6%.
Consider `O=C(O)[C@H](Cc1c[nH]c2ccccc12)NC(=O)[C@H](Cc1ccccc1)NC(=O)[C@H](Cc1c[nH]c2ccccc12)NC(=O)[C@@H]1Cc2c([nH]c3ccccc23)CN1` (H-[Tpi]WFW-OH), for which the Activity in the test on Mus musculus [1] came to 36.45%; in the test with Mus musculus [2], 16.69%; in the test on Mus musculus [3], 28.55%; with Mus musculus [4] it was 35.05%; in the test on Mus musculus [5], 14.23%; with Mus musculus [6] it was 35.19%. The inhibition in vivo at 150 µmol/kg with Mus musculus [7] came to 51.5%.
As for `O=C(O)[C@H](Cc1c[nH]c2ccccc12)NC(=O)[C@H](Cc1ccccc1)NC(=O)[C@@H]1CCCN1C(=O)[C@@H]1Cc2c([nH]c3ccccc23)CN1` (H-[Tpi]PFW-OH), the Activity with Mus musculus [1] was determined as 49.74%; in the test on Mus musculus [2], 25.05%; with Mus musculus [3], 18.79%; in the test with Mus musculus [4], 23.17%; with Mus musculus [5] it was 15.68%; in the test with Mus musculus [6] it was 21.35%. For the same molecule, the inhibition in vivo at 150 µmol/kg in the test on Mus musculus [7] is 47.3%.
As for `CC[C@H](C)[C@H](NC(=O)[C@@H]1Cc2c([nH]c3ccccc23)CN1)C(=O)N[C@@H](Cc1ccccc1)C(=O)N[C@@H](Cc1c[nH]c2ccccc12)C(=O)O` (H-[Tpi]IFW-OH), the Activity is 38.01% in the test with Mus musculus [1]; 15.25% in the test on Mus musculus [2]; 27.32% in the test on Mus musculus [3]; 33.01% in the test on Mus musculus [4]; 16.13% in the test with Mus musculus [5]; 41.23% in the test with Mus musculus [6]. Besides, the inhibition in vivo at 150 µmol/kg in the test with Mus musculus [7] is 56.4%.
For the molecule `O=C(O)[C@H](Cc1c[nH]c2ccccc12)NC(=O)[C@H](Cc1ccccc1)NC(=O)[C@H](CO)NC(=O)[C@@H]1Cc2c([nH]c3ccccc23)CN1` (H-[Tpi]SFW-OH), the Activity was 42.32% in the test with Mus musculus [1]; 26.47% with Mus musculus [2]; 38.45% with Mus musculus [3]; 30.56% with Mus musculus [4]; 25.07% with Mus musculus [5]; 44.13% with Mus musculus [6]. In the test with Mus musculus [7], the inhibition in vivo at 150 µmol/kg was determined as 45.7%.
As to `O=C(O)[C@H](Cc1c[nH]c2ccccc12)NC(=O)[C@H](Cc1ccccc1)NC(=O)[C@H](Cc1ccccc1)NC(=O)[C@@H]1Cc2c([nH]c3ccccc23)CN1` (H-[Tpi]FFW-OH), the Activity in the test on Mus musculus [1] is reported as 37.2%; in the test on Mus musculus [2] it was 21.12%; in the test with Mus musculus [3] it was 45.46%; in the test with Mus musculus [4] it was 31.34%; in the test with Mus musculus [5], 15.32%; in the test on Mus musculus [6], 40.56%. Also, the inhibition in vivo at 150 µmol/kg in the test with Mus musculus [7] turned out to be 48.2%.
Take `C[C@@H](O)[C@H](NC(=O)[C@@H]1Cc2c([nH]c3ccccc23)CN1)C(=O)N[C@@H](Cc1ccccc1)C(=O)N[C@@H](Cc1c[nH]c2ccccc12)C(=O)O` (H-[Tpi]TFW-OH): the Activity with Mus musculus [1] is given as 38.2%; with Mus musculus [2], 23.19%; in the test on Mus musculus [3], 42.43%; with Mus musculus [4] it was 30.75%; with Mus musculus [5], 19.25%; in the test on Mus musculus [6], 40.36%. Also, the inhibition in vivo at 150 µmol/kg with Mus musculus [7] was found to be 50.6%.
In the case of `O=C(CNC(=O)[C@@H]1Cc2c([nH]c3ccccc23)CN1)N[C@@H](Cc1ccccc1)C(=O)N[C@@H](Cc1c[nH]c2ccccc12)C(=O)O` (H-[Tpi]GFW-OH), the Activity in the test on Mus musculus [1] turned out to be 40.78%; in the test on Mus musculus [2], 22.37%; with Mus musculus [3], 49.09%; with Mus musculus [4], 10.36%; with Mus musculus [5] it was 14.36%; in the test with Mus musculus [6] it was 46.45%. Also, in the test with Mus musculus [7], the inhibition in vivo at 150 µmol/kg amounted to 37.5%.
Turning to `CC(=O)Oc1ccccc1C(=O)O` [ASPIRIN], the Activity in the test on Mus musculus [1] worked out at 38.45%; with Mus musculus [2], 30.41%; in the test with Mus musculus [3] it was 33.24%; in the test with Mus musculus [4], 32.85%; with Mus musculus [5], 21.72%; in the test with Mus musculus [6], 41.23%.
Turning to `NCCCC[C@H](N)C(=O)N[C@@H](Cc1ccccc1)C(=O)N[C@@H](Cc1c[nH]c2ccccc12)C(=O)O` (H-Lys-Phe-Trp-OH), the Activity in the test on Mus musculus [1] is on record as 25.43%; with Mus musculus [2], 11.23%; in the test with Mus musculus [3] it was 20.14%; in the test on Mus musculus [4], 20.16%; in the test on Mus musculus [5], 8.41%; in the test with Mus musculus [6], 23.47%.
In the case of `O=C(O)C[C@H](NC(=O)[C@@H]1Cc2c([nH]c3ccccc23)CN1)C(=O)N[C@@H](Cc1ccccc1)C(=O)N[C@@H](Cc1c[nH]c2ccccc12)C(=O)O` (H-[Tpi]DFW-OH), the Activity is listed as 28.12% in the test with Mus musculus [1]; 13.54% with Mus musculus [2]; 40.67% in the test with Mus musculus [3]; 22.17% in the test on Mus musculus [4]; 18.77% with Mus musculus [5]; 34.55% in the test with Mus musculus [6]. For the same molecule, in the test with Mus musculus [7], the inhibition in vivo at 150 µmol/kg came out at 40%.
Take `NC(=O)C[C@H](NC(=O)[C@@H]1Cc2c([nH]c3ccccc23)CN1)C(=O)N[C@@H](Cc1ccccc1)C(=O)N[C@@H](Cc1c[nH]c2ccccc12)C(=O)O` (H-[Tpi]NFW-OH): the Activity in the test with Mus musculus [1] is 45.23%; in the test on Mus musculus [2] it was 22.12%; with Mus musculus [3], 39.25%; with Mus musculus [4] it was 21.24%; with Mus musculus [5], 19.45%; with Mus musculus [6] it was 34.56%. In addition, the inhibition in vivo at 150 µmol/kg in the test with Mus musculus [7] was 55.8%.
In the case of `CC(C)C[C@H](N)C(=O)N[C@@H](Cc1ccccc1)C(=O)N[C@@H](Cc1c[nH]c2ccccc12)C(=O)O` (H-Leu-Phe-Trp-OH), the Activity in the test on Mus musculus [1] amounted to 28.79%; in the test on Mus musculus [2] it was 9.77%; with Mus musculus [3], 18.92%; in the test with Mus musculus [4] it was 25.38%; in the test on Mus musculus [5], 7.98%; in the test on Mus musculus [6], 20.13%.
